Source: ChEMBL document CHEMBL2417469, “Synthesis of novel analogs of 2-pyrazoline obtained from [(7-chloroquinolin-4-yl)amino]chalcones and hydrazine as potential antitumor and antimalarial agents” (Eur J Med Chem, 2013)

Columns and labels:
Format in all cases: functional
[1] = test system: DU-145; test: Cytotoxicity against human DU145 cells after 48 hrs by SRB assay; conditions: DU-145, 48 h
Procedure, shortened: (§1)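 NCI 60-cell-line screen. Cells preincubated 24 h at 37 °C, 5% CO2; time-zero plates TCA-fixed. Compounds dissolved in DMSO and tested at five concentrations (100, 10, 1.0, 0.1, 0.01 µM) for 48 h continuous exposure. Adherent cells fixed with cold TCA (10% final), then SRB stained; absorbance at 515 nm. GI50, TGI and LC50 calculated from growth relative to time-zero and untreated controls.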

[2] = test system: COLO 205; test: Cytotoxicity against human COLO205 cells after 48 hrs by SRB assay; conditions: COLO 205, 48 h; procedure, shortened: as §1
[3] = Cytotoxicity against human EKVX cells after 48 hrs by SRB assay; procedure, shortened: as §1
[4] = test system: SK-MEL-28; test: Cytotoxicity against human SK-MEL-28 cells after 48 hrs by SRB assay; conditions: SK-MEL-28, 48 h; for CC50: read-out: LC50 (the source's name); procedure, shortened: as §1
[5] = test system: OVCAR-5; test: Cytotoxicity against human OVCAR5 cells after 48 hrs by SRB assay; conditions: OVCAR-5, 48 h; procedure, shortened: as §1
[6] = test system: A498; test: Cytotoxicity against human A498 cells after 48 hrs by SRB assay; conditions: A498, 48 h; for CC50: read-out: LC50 (the source's name); procedure, shortened: as §1
[7] = test system: RXF 393; test: Cytotoxicity against human RXF393 cells after 48 hrs by SRB assay; conditions: RXF 393, 48 h; procedure, shortened: as §1
[8] = test system: 786-0; test: Cytotoxicity against human 786-0 cells after 48 hrs by SRB assay; conditions: 786-0, 48 h; procedure, shortened: as §1
[9] = test system: SK-OV-3; test: Cytotoxicity against human SKOV3 cells after 48 hrs by SRB assay; conditions: SK-OV-3, 48 h; procedure, shortened: as §1
[10] = test system: MCF7; test: Cytotoxicity against human MCF7 cells after 48 hrs by SRB assay; conditions: MCF7, 48 h; for CC50: read-out: LC50 (the source's name); procedure, shortened: as §1
[11] = test system: OVCAR-3; test: Cytotoxicity against human OVCAR3 cells after 48 hrs by SRB assay; conditions: OVCAR-3, 48 h; procedure, shortened: as §1
[12] = test system: A549; test: Cytotoxicity against human A549/ATCC cells after 48 hrs by SRB assay; conditions: A549, 48 h; for CC50: read-out: LC50 (the source's name); procedure, shortened: as §1
[13] = test system: UO-31; test: Cytotoxicity against human UO31 cells after 48 hrs by SRB assay; conditions: UO-31, 48 h
Procedure, shortened: (§2)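 NCI 60-cell screen. Cells grew 24 h (37 °C, 5% CO2) before compound was added. Compounds were in DMSO and diluted in medium with gentamicin, then tested at five levels (100, 10, 1.0, 0.1, 0.01 µM) with 48 h continuous exposure. Adherent cells were fixed with TCA (10% final) and stained with 0.4% SRB, absorbance read at 515 nm. A time-zero plate was included. LC50 is the concentration giving 50% loss of protein relative to time zero.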

[14] = test system: M14; test: Cytotoxicity against human M14 cells after 48 hrs by SRB assay; conditions: M14, 48 h; for CC50: read-out: LC50 (the source's name); procedure, shortened: as §1
[15] = test system: KM12; test: Cytotoxicity against human KM12 cells after 48 hrs by SRB assay; conditions: KM12, 48 h; procedure, shortened: as §1
[16] = test system: SK-MEL-5; test: Cytotoxicity against human SK-MEL-5 cells after 48 hrs by SRB assay; conditions: SK-MEL-5, 48 h; procedure, shortened: as §1
[17] = test system: Malme-3M; test: Cytotoxicity against human MALME-3M cells after 48 hrs by SRB assay; procedure, shortened: as §1
[18] = test system: SW-620; test: Cytotoxicity against human SW620 cells after 48 hrs by SRB assay; conditions: SW-620, 48 h; procedure, shortened: as §2
[19] = test system: U-251; test: Cytotoxicity against human U251 cells after 48 hrs by SRB assay; conditions: U-251, 48 h; for CC50: read-out: LC50 (the source's name); procedure, shortened: as §2
[20] = test system: NCI-H460; test: Cytotoxicity against human NCI-H460 cells after 48 hrs by SRB assay; conditions: NCI-H460, 48 h; procedure, shortened: as §1
[21] = test system: SNB-19; test: Cytotoxicity against human SNB19 cells after 48 hrs by SRB assay; conditions: SNB-19, 48 h; procedure, shortened: as §2
[22] = test system: OVCAR-4; test: Cytotoxicity against human OVCAR4 cells after 48 hrs by SRB assay; conditions: OVCAR-4, 48 h; procedure, shortened: as §1
[23] = test system: OVCAR-8; test: Cytotoxicity against human OVCAR8 cells after 48 hrs by SRB assay; conditions: OVCAR-8, 48 h; procedure, shortened: as §1
[24] = test system: HL-60(TB); test: Cytotoxicity against human HL-60(TB) cells after 48 hrs by SRB assay; conditions: HL-60, 48 h; for CC50: read-out: LC50 (the source's name); procedure, shortened: as §1

`COc1ccc(C2CC(c3ccc(Nc4ccnc5cc(Cl)ccc45)cc3)=NN2C=O)cc1` (stereo unspecified) gave a GI50 [1] of 38 µM, an LC50 (concentration killing 50% of cells) [1] greater than 100 µM and a GI50 [2] of 3.56 µM. The LC50 [2] was greater than 100 µM, the GI50 [3] was greater than 100 µM and the LC50 [3] was greater than 100 µM. The GI50 [4] was 20.9 µM, the CC50 [4] was greater than 100 µM and the GI50 [5] was greater than 100 µM. The LC50 [5] was greater than 100 µM, the GI50 [6] was greater than 100 µM and the CC50 [6] was greater than 100 µM. For the same compound, the GI50 [7] was 11.6 µM, the LC50 (concentration killing 50% of cells) [7] was greater than 100 µM and the GI50 [8] was 32 µM. It also gave an LC50 [8] greater than 100 µM, a GI50 [9] greater than 100 µM and an LC50 (concentration killing 50% of cells) [9] greater than 100 µM. The GI50 [10] was 8.78 µM, the CC50 [10] was greater than 100 µM and the GI50 [11] was 14.5 µM. It also gave an LC50 [11] greater than 100 µM, a GI50 [12] of 50.3 µM and a CC50 [12] greater than 100 µM. It also gave a GI50 [13] of 19.7 µM, an LC50 [13] greater than 100 µM and a GI50 [14] of 7.67 µM. The CC50 [14] was greater than 100 µM, the GI50 [15] was 16.5 µM and the LC50 (concentration killing 50% of cells) [15] was greater than 100 µM. For the same compound, the GI50 [16] was 0.62 µM, the LC50 (concentration killing 50% of cells present at time zero) [16] was greater than 100 µM and the LC50 [17] was greater than 100 µM. For the same compound, the GI50 [18] was 35.8 µM, the LC50 [18] was greater than 100 µM and the GI50 [19] was 1.5 µM. The CC50 [19] was greater than 100 µM, the GI50 [20] was greater than 100 µM and the LC50 [20] was greater than 100 µM. The GI50 [21] was 5.65 µM, the LC50 [21] was greater than 100 µM and the GI50 [22] was 13.4 µM. For the same compound, the LC50 [22] was greater than 100 µM, the GI50 [23] was 69.8 µM and the LC50 (50% net cell kill) [23] was greater than 100 µM. For the same compound, the GI50 [24] was 2.23 µM and the CC50 [24] was greater than 100 µM.

With `COc1cc(C2CC(c3ccc(Nc4ccnc5cc(Cl)ccc45)cc3)=NN2C=O)cc(OC)c1OC` (stereo unspecified) the GI50 [1] was 6.63 µM, the LC50 (concentration killing 50% of cells) [1] was greater than 100 µM and the GI50 [2] was 3.73 µM. The LC50 [2] was greater than 100 µM, the GI50 [3] was 11.7 µM and the LC50 [3] was greater than 100 µM. It also gave a GI50 [4] of 2.22 µM, a CC50 [4] of 14 µM and a GI50 [5] of 69.2 µM. For the same compound, the LC50 [5] was greater than 100 µM, the GI50 [6] was 15.3 µM and the CC50 [6] was greater than 100 µM. The GI50 [7] was 2.22 µM, the LC50 (concentration killing 50% of cells) [7] was greater than 100 µM and the GI50 [8] was 2.31 µM. The LC50 [8] was 9.93 µM, the GI50 [9] was 3.36 µM and the LC50 (concentration killing 50% of cells) [9] was 55.8 µM. For the same compound, the GI50 [10] was 3.23 µM, the CC50 [10] was greater than 100 µM and the GI50 [11] was 1.91 µM. For the same compound, the LC50 [11] was 6.03 µM, the GI50 [12] was 6.9 µM and the CC50 [12] was greater than 100 µM. It also gave a GI50 [13] of 4.96 µM, an LC50 [13] of 67.5 µM and a GI50 [14] of 3.75 µM. For the same compound, the CC50 [14] was 48.3 µM, the GI50 [15] was 5.87 µM and the LC50 (concentration killing 50% of cells) [15] was greater than 100 µM. The GI50 [16] was 1.98 µM, the LC50 (concentration killing 50% of cells present at time zero) [16] was 35.5 µM and the GI50 [17] was 3.2 µM. For the same compound, the LC50 [17] was greater than 100 µM, the GI50 [18] was 3.49 µM and the LC50 [18] was greater than 100 µM. For the same compound, the GI50 [19] was 2.06 µM, the CC50 [19] was 19.4 µM and the GI50 [20] was 4.42 µM. The LC50 [20] was greater than 100 µM, the GI50 [21] was 18.2 µM and the LC50 [21] was greater than 100 µM. It also gave a GI50 [22] of 3.19 µM, an LC50 [22] greater than 100 µM and a GI50 [23] of 9.98 µM. The LC50 (50% net cell kill) [23] was greater than 100 µM, the GI50 [24] was 2.53 µM and the CC50 [24] was 75.8 µM.

In the case of `Cc1ccc(C2CC(c3ccc(Nc4ccnc5cc(Cl)ccc45)cc3)=NN2C=O)cc1` (stereo unspecified), the GI50 [1] is reported as greater than 100 µM, the LC50 (concentration killing 50% of cells) [1] is reported as greater than 100 µM and the GI50 [2] is reported as 4.59 µM. It also gave an LC50 [2] greater than 100 µM, an LC50 [3] greater than 100 µM and a GI50 [4] greater than 100 µM. It also gave a CC50 [4] greater than 100 µM, a GI50 [5] greater than 100 µM and an LC50 [5] greater than 100 µM. For the same compound, the CC50 [6] was greater than 100 µM, the GI50 [7] was 4.89 µM and the LC50 (concentration killing 50% of cells) [7] was greater than 100 µM. For the same compound, the GI50 [8] was 50.9 µM, the LC50 [8] was greater than 100 µM and the GI50 [9] was greater than 100 µM. For the same compound, the LC50 (concentration killing 50% of cells) [9] was greater than 100 µM, the GI50 [10] was 8.39 µM and the CC50 [10] was greater than 100 µM. The GI50 [11] was 6.82 µM, the LC50 [11] was greater than 100 µM and the GI50 [12] was 9.86 µM. The CC50 [12] was greater than 100 µM, the GI50 [13] was 5.49 µM and the LC50 [13] was greater than 100 µM. The GI50 [14] was 6.88 µM, the CC50 [14] was greater than 100 µM and the GI50 [15] was 6.64 µM. It also gave an LC50 (concentration killing 50% of cells) [15] greater than 100 µM, a GI50 [16] of 1.74 µM and an LC50 (concentration killing 50% of cells present at time zero) [16] greater than 100 µM. The GI50 [17] was greater than 100 µM, the LC50 [17] was greater than 100 µM and the GI50 [18] was greater than 100 µM. For the same compound, the LC50 [18] was greater than 100 µM, the GI50 [19] was greater than 100 µM and the CC50 [19] was greater than 100 µM. It also gave a GI50 [20] greater than 100 µM, an LC50 [20] greater than 100 µM and a GI50 [21] greater than 100 µM. For the same compound, the LC50 [21] was greater than 100 µM, the GI50 [22] was 5.15 µM and the LC50 [22] was greater than 100 µM. For the same compound, the GI50 [23] was greater than 100 µM, the LC50 (50% net cell kill) [23] was greater than 100 µM and the GI50 [24] was 2.27 µM. It also gave a CC50 [24] greater than 100 µM.
